Most compounds without a hit are left out; they make up all but 3.3% or so of the library.
SENP7 block – SENP7 protease inhibitors, primary screen, biochemical, luminescence, uHTS; 1.5% of 330,000 active; recombinant SENP7, Z-RLRGG-aminoluciferin luminescence, 40 min; Sentrin-specific protease 7 (Homo sapiens), Q9BQF6; inhibition, % at 5 µM;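 active = inhibition above about 50% at the single test dose, limit read from the data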;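 note: plate controls were DMSO with enzyme for no effect and no enzyme buffer wells for full effect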
Target sequence (Q9BQF6 706-1050 limits assumed): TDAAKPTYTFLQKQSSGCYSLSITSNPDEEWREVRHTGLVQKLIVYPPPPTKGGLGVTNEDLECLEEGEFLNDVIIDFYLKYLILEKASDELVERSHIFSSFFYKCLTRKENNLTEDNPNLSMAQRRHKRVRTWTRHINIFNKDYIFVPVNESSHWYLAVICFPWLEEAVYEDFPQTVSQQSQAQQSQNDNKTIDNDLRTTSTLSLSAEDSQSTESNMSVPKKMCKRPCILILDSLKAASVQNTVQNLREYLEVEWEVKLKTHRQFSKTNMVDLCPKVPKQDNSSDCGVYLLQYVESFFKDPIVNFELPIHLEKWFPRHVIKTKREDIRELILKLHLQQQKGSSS
SENP6 block – SENP6 protease inhibitors, primary screen, biochemical, luminescence, uHTS. inhibition, % at 10 µM. AID 2599, 2010. 1.8% of 330,000 active. Recombinant SENP6 catalytic domain, aminoluciferin luminescence;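 active = inhibition above about 50% at the single tested dose, limit read from the data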;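 note: plate controls were DMSO wells with enzyme for no effect and DMSO wells lacking enzyme for full effect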
SENP1 FRET inh – human SENP1 catalytic domain inhibitors, primary screen, biochemical, FRET, uHTS | Sentrin-specific protease 1 (Homo sapiens), Q9P0U3 | recombinant SENP1 catalytic domain, CyPet-SUMO1-YPet FRET cleavage | 0.21% of 360,000 active | inhibition, % at 10 µM;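 active = inhibition at least 30% at 10 µM, raw YFP signal under a set limit, fluorescence ratio 0.5 to 1.5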;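 note: 0% = enzyme with DMSO and 100% = no enzyme wells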
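Compound: 10 µM single point, 0.5% DMSO; Test system: hSENP1 catalytic domain, recombinant; Timing: 50 min reaction at room temperature; Technique: FRET, CFP and YFP emission; Control set: no-enzyme wells low, DMSO-plus-enzyme wells high control.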
CendR NRP1 mod – modulators of CendR peptide binding to NRP-1, primary screen, biochemical, fluorescence polarization, uHTS | inhibition, % at 25 µM | FAM-RPARPAR peptide binding to NRP-1 | Neuropilin-1 (Homo sapiens), O14786 | 0.85% of 360,000 active;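 active = inhibition or corrected inhibition above about 18%, plus a signal ratio from 0.5 to 1.5, limit read from the data, passing the limit was not always enough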
SENP8 block-1 – human SENP8 protease inhibitors, primary screen, biochemical, fluorescence, Nedd8 protein substrate, uHTS; Sentrin-specific protease 8 (Homo sapiens), Q96LD8; recombinant SENP8; inhibition, % at 20 µM; 0.64% of 360,000 active; AID 602440, 2012; in the data active = inhibition mostly above about 40%, no sharp cut-off; inactive = mostly below about 27%
SENP8 block-2 – SENP8 protease inhibitors, primary screen, biochemical, luminescence; Sentrin-specific protease 8 (Homo sapiens), Q96LD8; purified SENP8, Z-RLRGG-aminoluciferin cleavage; inhibition, % at 10 µM; 1.2% of 330,000 active; AID 2540, 2010; in the data active = inhibition above about 50%
* marks the source's active call; other numbers are inactive results; . = no result shown.

SMILES	SENP7 block	SENP6 block	SENP1 FRET inh	CendR NRP1 mod	SENP8 block-1	SENP8 block-2
CCCNC(=O)N[C@H]1CC[C@@H](CCn2cc(-c3cccc(F)c3)nn2)O[C@@H]1CO	.	.	1	2	22	.
CC(NC1=CC(=O)c2cccnc2C1=O)C(O)c1ccccc1 (stereo unspecified)	.	.	2	36*	-34	.
O=C(NC(=S)N1CCN(C/C=C/c2ccccc2)CC1)c1ccco1	-5	2	-7	-2	4	-4
CSc1nc2[nH]c(=O)n(O)c(=O)c2n1Cc1ccccc1	.	.	2	-87	10	.
c1ccc2c(c1)ccn1c(Cc3ccsc3)c(C3CCCCC3)nc21	.	.	-40	-45	-160	.
O=C1C=C(Nc2cccc3cccnc23)c2ccccc2C1=O	9	33	-21	-2	43*	10
COc1ccc(S(=O)(=O)Nc2ccc3c(c2)OCO3)cc1C(=O)O	2	-9	3	16	3	8
Cc1[nH]n2c(=O)c3c(nc2c1-c1ccc(Cl)cc1)CCC3	0	6	2	14	-480	-12
CCN(CC)CC(=O)Nc1ccc(-c2nc3cc(NC(=O)CN(CC)CC)ccc3o2)cc1	-1	-10	2	17*	-482	-2
COc1ccc(OC)c(Nc2nc3nonc3nc2N2CCCCC2)c1	-3	-21	-31	49*	3	-10
CC(C)(C)c1ccc(C(=O)N2CCC2(C)C(=O)NCC(F)(F)F)cc1 (stereo unspecified)	.	.	1	6	6	.
COc1ccc2[nH]c(=O)c(C(c3nnnn3CC3CCCO3)N3CCCCC3)cc2c1 (stereo unspecified)	10	-10	-6	26*	-204	5
COc1cccc(-n2c(=O)n(Cc3ccccc3)c(=O)c3[nH]cnc32)c1	-4	-25	1	22*	3	2
COc1cccc(N=Nc2c(=O)[nH]n3c(C)cc(C)nc23)c1	6	-3	3	1	22	0
COc1ccc(/C=C/C(=O)O)cc1S(=O)(=O)Nc1ccc2c(c1)OCO2	18	-2	-1	26*	18	4
CCn1ncc(Br)c1C(=O)Nc1ccn(C23CC4CC(CC(C4)C2)C3)n1	-2	3	0	-6	8	0
CC12CCC(=O)N1C(C(=O)NCCc1ccccc1)CS2 (stereo unspecified)	3	-6	-1	25*	6	2
O=C1c2cc(S(=O)(=O)NCCO)ccc2-c2ccc(S(=O)(=O)NCCO)cc21	5	3	5	4	6	6
CCn1ncc(Br)c1C(=O)N(C)C12CC3CC(CC(C3)C1)C2	-4	2	-1	27*	34	6
COc1ccc(/C=C(/NC(=O)c2ccccc2)C(=O)N2CCCCC2)cc1OC	-1	-15	-20	28*	-4	5
CCN(CC)Cc1c(O)ccc2c(C)c(CC(=O)OC)c(=O)oc12	-13	-13	-132	47*	-284	-11
COc1ccc(CN2C(=O)CN(S(C)(=O)=O)CC2(C)C(=O)NC(C)C)cc1OC (stereo unspecified)	.	.	0	-7	15	.
Cc1cc(C(=O)COC(=O)c2ccccc2Br)c(C)n1CC1CCCO1 (stereo unspecified)	94*	95*	3	3	9	93*
Cc1nc2ccccc2n1CCC(=O)O	14	-1	-21	33*	20	4
Brc1ccc(Sc2cnc3ccccc3n2)cc1	-6	-16	-1	23*	-13	-9
O=C(NCc1ccccc1)c1ccc2c(=O)[nH]c3c(C(=O)NCC4CCCO4)sc(=S)n3c2c1 (stereo unspecified)	-1	31	38*	-16	17	13
